Experimental data published in ChEMBL document CHEMBL1287656, “New octahydroquinazoline derivatives: synthesis and hypotensive activity” (Eur J Med Chem, 2010).
The source made the active and inactive calls. The calls are words filed in the database; no cut-off is given here.

Tests used:
[1] = test system: Rattus norvegicus; assay: Hypotensive activity in anaesthetized albino rat assessed as change in diastolic arterial blood pressure at 5 mg/kg, ip up to 60 mins; format: functional, organism-based; set-up: dose 5 mg/kg
Outline: (§1)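 Male adult albino rats (groups of 6) anaesthetised with urethane 1.75–2.0 g/Kg i.p. Test agent given i.p. at 5 mg/Kg, dissolved in tween 80 and diluted 1:3 with distilled water. A solvent-treated group served as control. Arterial pressure was recorded via a cannula and pressure transducer on a chart oscillograph at 5, 15, 30 and 60 min. Statistics by one-way ANOVA or unpaired t test.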

[2] = test system: Rattus norvegicus; assay: Hypotensive activity in anaesthetized albino rat assessed as change in systolic arterial blood pressure at 5 mg/kg, ip up to 60 mins; format: functional, organism-based; set-up: dose 5 mg/kg; outline: as §1
[3] = test system: Rattus norvegicus; assay: Toxicity in anaesthetized albino rat assessed as change in heart rate at 5 mg/kg, ip after 5 mins relative to control; format: organism-based; set-up: dose 5 mg/kg, route intraperitoneal; settings: in vivo
Outline: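 Urethane-anaesthetised (1.75–2.0 g/Kg i.p.) male albino rats, 6 per group, received 5 mg/Kg i.p. in tween 80/distilled water (1:3); solvent-treated controls. Heart rate was taken from a lead II ECG at 5 min after injection (also 15, 30, 60 min). Analysed by ANOVA or unpaired t test.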

[4] = test system: Rattus norvegicus; assay: Hypotensive activity in anaesthetized albino rat assessed as change in systolic arterial blood pressure at 5 mg/kg, ip after 5 mins relative to control; format: functional; settings: route intraperitoneal; outline: as §1
[5] = test system: Rattus norvegicus; assay: Hypotensive activity in anaesthetized albino rat assessed as change in systolic arterial blood pressure at 5 mg/kg, ip after 60 mins relative to control; settings: route intraperitoneal
[6] = test system: Rattus norvegicus; assay: Hypotensive activity in anaesthetized albino rat assessed as change in diastolic arterial blood pressure at 5 mg/kg, ip after 30 mins relative to control; settings: route intraperitoneal
[7] = test system: Rattus norvegicus; assay: Toxicity in anaesthetized albino rat assessed as change in heart rate at 60 mg/kg, ip after 5 mins relative to control; format: organism-based; set-up: dose 60 mg/kg, route intraperitoneal; settings: in vivo
[8] = test system: Rattus norvegicus; assay: Hypotensive activity in anaesthetized albino rat assessed as change in diastolic arterial blood pressure at 5 mg/kg, ip; settings: TDE = time-dependent effect
[9] = test system: Rattus norvegicus; assay: Hypotensive activity in anaesthetized albino rat assessed as change in systolic arterial blood pressure at 5 mg/kg, ip after 15 mins relative to control; settings: route intraperitoneal
[10] = test system: Rattus norvegicus; assay: Hypotensive activity in anaesthetized albino rat assessed as change in diastolic arterial blood pressure at 5 mg/kg, ip after 15 mins relative to control; settings: route intraperitoneal
[11] = test system: Rattus norvegicus; assay: Hypotensive activity in anaesthetized albino rat assessed as change in diastolic arterial blood pressure at 5 mg/kg, ip after 5 mins relative to control; format: functional; settings: route intraperitoneal; outline: as §1
[12] = test system: Rattus norvegicus; assay: Toxicity in anaesthetized albino rat assessed as change in heart rate at 15 mg/kg, ip after 5 mins relative to control; format: organism-based; set-up: dose 15 mg/kg, route intraperitoneal; settings: in vivo
[13] = test system: Rattus norvegicus; assay: Hypotensive activity in anaesthetized albino rat assessed as change in systolic arterial blood pressure at 15 mg/kg, ip; format: functional, organism-based; set-up: dose 15 mg/kg; settings: TDE = time-dependent effect
[14] = test system: Rattus norvegicus; assay: Toxicity in anaesthetized albino rat assessed as change in heart rate at 30 mg/kg, ip after 5 mins relative to control; format: organism-based; set-up: dose 30 mg/kg, route intraperitoneal; settings: in vivo
[15] = test system: Rattus norvegicus; assay: Hypotensive activity in anaesthetized albino rat assessed as change in diastolic arterial blood pressure at 60 mg/kg, ip after 5 mins relative to control; format: functional; settings: route intraperitoneal
[16] = test system: Rattus norvegicus; assay: Hypotensive activity in anaesthetized albino rat assessed as reduction of adrenaline-induced increase in diastolic arterial blood pressure at 3 ug/kg, iv administered 30 mins before adrenaline challenge measured after 30 mins relative to control; format: functional; set-up: scale not given: the % may be the effect or the level left
Outline: (§2)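 Anaesthetised male albino rats (urethane 1.75–2.0 g/Kg i.p.; n=6 per group). Adrenaline (3/Kg i.v.) pressor response was recorded alone, 30 min before i.p. injection of the test agent (5 mg/Kg in tween 80/water). The adrenaline challenge was repeated 30 min and 1 h after dosing. Systolic and diastolic pressure were recorded via a cannulated artery and transducer.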

[17] = test system: Rattus norvegicus; assay: Hypotensive activity in anaesthetized albino rat assessed as reduction of adrenaline-induced increase in diastolic arterial blood pressure at 3 ug/kg, iv administered 30 mins before adrenaline challenge measured after 1 hr relative to control; format: functional; set-up: scale not given: the % may be the effect or the level left; outline: as §2
[18] = test system: Rattus norvegicus; assay: Hypotensive activity in anaesthetized albino rat assessed as reduction of adrenaline-induced increase in systolic arterial blood pressure at […], iv administered 30 mins before adrenaline challenge measured after 30 mins relative to control; format: functional; set-up: scale not given: the % may be the effect or the level left; outline: as §2
[19] = test system: Rattus norvegicus; assay: Hypotensive activity in anaesthetized albino rat assessed as reduction of adrenaline-induced increase in systolic arterial blood pressure at 3 ug/kg, iv administered 30 mins before adrenaline challenge measured after 1 hr relative to control; format: functional; set-up: scale not given: the % may be the effect or the level left; outline: as §2

| SMILES | Activity [1] | Activity [2] | Activity [3] [%] | Activity [4] [%] | Activity [5] [%] | Activity [6] [%] | Activity [7] [%] | Activity [8] | Activity [9] [%] | Activity [10] [%] | Activity [11] [%] | Activity [12] [%] | Activity [13] | Activity [14] [%] | Activity [15] [%] | Activity [16] [%] | Activity [17] [%] | Activity [18] [%] | Activity [19] [%] |
| --- | --- | --- | --- | --- | --- | --- | --- | --- | --- | --- | --- | --- | --- | --- | --- | --- | --- | --- | --- |
| CC1(C)CC(=O)C2=C(C1)N(c1ccc(Cl)cc1)CN(c1ccccc1F)C2 | inactive | inactive | – | – | – | – | – | – | – | – | – | – | – | – | – | – | – | – | – |
| CC1(C)CC(=O)C2=C(C1)N(c1ccc(Cl)cc1)CN(c1ccc(OCC(=O)N/N=C/c3ccc(Cl)cc3Cl)cc1)C2 | inactive | inactive | – | – | – | – | – | – | – | – | – | – | – | – | – | – | – | – | – |
| CC1(C)CC(=O)C2=C(C1)N(c1ccc(Cl)cc1)CN(c1ccc(Cl)cc1)C2 | – | – | 0 | 17.8 | 32.4 | 28 | 6 | tde | 23 | 25 | 18.2 | 0 | tde | 6 | 28 | – | – | – | – |
| COc1cccc(/C=N/NC(=O)COc2ccc(N3CC4=C(CC(C)(C)CC4=O)N(c4ccc(Cl)cc4)C3)cc2)c1 | inactive | inactive | – | – | – | – | – | – | – | – | – | – | – | – | – | – | – | – | – |
| CC1(C)CC(=O)C2=C(C1)N(c1ccc(Cl)cc1)CN(c1ccc(F)cc1)C2 | inactive | inactive | – | – | – | – | – | – | – | – | – | – | – | – | – | – | – | – | – |
| CCOC(=O)COc1ccc(N2CC3=C(CC(C)(C)CC3=O)N(c3ccc(Cl)cc3)C2)cc1 | inactive | inactive | – | – | – | – | – | – | – | – | – | – | – | – | – | – | – | – | – |
| Cc1ccc(N2CC3=C(CC(C)(C)CC3=O)N(c3ccc(Cl)cc3)C2)cc1 | – | – | 0 | 0 | -6 | -6.25 | 0 | tde | 0 | 0 | 0 | 0 | tde | 0 | -18.7 | -8 | 0 | -11 | 0 |
| CC1(C)CC(=O)C2=C(C1)N(c1ccc(Cl)cc1)CN(c1ccc(Br)cc1)C2 | inactive | inactive | – | – | – | – | – | – | – | – | – | – | – | – | – | – | – | – | – |
| CC1(C)CC(=O)C2=C(C1)N(c1ccc(Cl)cc1)CN(c1ccccc1)C2 | – | – | 0 | 0 | -6 | -7.7 | 12 | tde | 0 | 0 | 0 | 0 | tde | 6.25 | -7.7 | -9 | 0 | -7 | 0 |
| COc1ccc(/C=N/NC(=O)COc2ccc(N3CC4=C(CC(C)(C)CC4=O)N(c4ccc(Cl)cc4)C3)cc2)cc1 | inactive | inactive | – | – | – | – | – | – | – | – | – | – | – | – | – | – | – | – | – |
| CC1(C)CC(=O)C2=C(C1)N(c1ccc(Cl)cc1)CN(c1ccc(OCC(=O)N/N=C/c3ccccc3Cl)cc1)C2 | inactive | inactive | – | – | – | – | – | – | – | – | – | – | – | – | – | – | – | – | – |
| CC1(C)CC(=O)C2=C(C1)N(c1ccc(Cl)cc1)CN(c1ccc(OCC(=O)NN)cc1)C2 | inactive | inactive | – | – | – | – | – | – | – | – | – | – | – | – | – | – | – | – | – |
| CC1(C)CC(=O)C2=C(C1)N(c1ccc(Cl)cc1)CN(c1ccc(OCC(=O)N/N=C/c3ccc(Cl)cc3)cc1)C2 | inactive | inactive | – | – | – | – | – | – | – | – | – | – | – | – | – | – | – | – | – |
| COc1cc2nc(N3CCN(C(=O)c4ccco4)CC3)nc(N)c2cc1OC [PRAZOSIN] | – | – | 30 | -20.8 | -33.3 | -27.7 | -5.1 | – | -29.2 | -22.22 | -22.22 | 26 | – | 16 | -38.8 | -8 | 0 | -11 | 0 |
| CC1(C)CC(=O)C2=C(C1)N(c1ccc(Cl)cc1)CN(c1ccc(OCC(=O)N/N=C/c3ccc([N+](=O)[O-])cc3)cc1)C2 | – | – | 0 | -13 | -26.5 | -31.25 | -6.2 | – | -17 | -25 | -12.5 | -2.1 | – | -2.1 | -31.25 | -9 | -9 | -10 | -5 |
| CC1(C)CC(=O)C2=C(C1)N(c1ccc(Cl)cc1)CN(c1ccc(OCC(=O)N/N=C/c3ccc(Br)cc3)cc1)C2 | inactive | inactive | – | – | – | – | – | – | – | – | – | – | – | – | – | – | – | – | – |
| CC1(C)CC(=O)C2=C(C1)N(c1ccc(Cl)cc1)CN(c1ccc(OCC(=O)N/N=C/c3ccccc3)cc1)C2 | – | – | 0 | -19 | -13 | -15 | 0 | – | -13 | -10 | -10 | -4 | – | 0 | -20 | -6 | -7 | -7 | -7 |
| CC1(C)CC(=O)C2=C(C1)N(c1ccc(Cl)cc1)CN(c1ccc(OCC(=O)N/N=C/c3cccc(Br)c3)cc1)C2 | inactive | inactive | – | – | – | – | – | – | – | – | – | – | – | – | – | – | – | – | – |
| CC1(C)CC(=O)C2=C(C1)N(c1ccc(Cl)cc1)CN(c1ccc(OCC(=O)N/N=C/c3cccc([N+](=O)[O-])c3)cc1)C2 | inactive | inactive | – | – | – | – | – | – | – | – | – | – | – | – | – | – | – | – | – |
| Cc1ccc(/C=N/NC(=O)COc2ccc(N3CC4=C(CC(C)(C)CC4=O)N(c4ccc(Cl)cc4)C3)cc2)cc1 | – | – | -2 | -17.8 | -39.3 | -29.16 | -6.3 | – | -21.4 | -25 | -25 | -5 | – | -6.3 | -37.5 | -19 | -28.5 | -11 | -22 |
| CC1(C)CC(=O)C2=C(C1)N(c1ccc(Cl)cc1)CN(c1ccc(O)cc1)C2 | – | – | 0 | 0 | -3 | 0 | – | – | 0 | 0 | 0 | 0 | – | 0 | -5 | 10 | 16 | 17 | 17 |
